Key:
[1] = molecular target: 5-hydroxytryptamine receptor 2A (Homo sapiens, UniProt P28223); assay: Inhibition of 5HT2A (receptor)
[2] = molecular target: T1, 5-hydroxytryptamine receptor 2C (Homo sapiens, UniProt P28335); assay: Inhibition of 5HT2C (receptor)
T1 sequence (P28335 whole entry): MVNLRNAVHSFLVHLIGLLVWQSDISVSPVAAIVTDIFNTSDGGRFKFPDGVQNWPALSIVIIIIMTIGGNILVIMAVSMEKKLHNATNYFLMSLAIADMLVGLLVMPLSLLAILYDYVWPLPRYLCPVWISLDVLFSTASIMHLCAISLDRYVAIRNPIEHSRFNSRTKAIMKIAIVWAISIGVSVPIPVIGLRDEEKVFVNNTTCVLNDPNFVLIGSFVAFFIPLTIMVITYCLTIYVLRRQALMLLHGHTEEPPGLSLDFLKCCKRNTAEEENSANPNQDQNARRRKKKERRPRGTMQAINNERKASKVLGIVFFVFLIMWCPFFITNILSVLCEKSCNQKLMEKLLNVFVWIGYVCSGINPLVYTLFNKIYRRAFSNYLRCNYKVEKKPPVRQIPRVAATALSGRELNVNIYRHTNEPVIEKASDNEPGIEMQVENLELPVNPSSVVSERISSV

[3] = molecular target: Sodium-dependent serotonin transporter (Homo sapiens, UniProt P31645); assay: Inhibition of SERT
Chain of Sodium-dependent serotonin transporter (P31645 whole entry): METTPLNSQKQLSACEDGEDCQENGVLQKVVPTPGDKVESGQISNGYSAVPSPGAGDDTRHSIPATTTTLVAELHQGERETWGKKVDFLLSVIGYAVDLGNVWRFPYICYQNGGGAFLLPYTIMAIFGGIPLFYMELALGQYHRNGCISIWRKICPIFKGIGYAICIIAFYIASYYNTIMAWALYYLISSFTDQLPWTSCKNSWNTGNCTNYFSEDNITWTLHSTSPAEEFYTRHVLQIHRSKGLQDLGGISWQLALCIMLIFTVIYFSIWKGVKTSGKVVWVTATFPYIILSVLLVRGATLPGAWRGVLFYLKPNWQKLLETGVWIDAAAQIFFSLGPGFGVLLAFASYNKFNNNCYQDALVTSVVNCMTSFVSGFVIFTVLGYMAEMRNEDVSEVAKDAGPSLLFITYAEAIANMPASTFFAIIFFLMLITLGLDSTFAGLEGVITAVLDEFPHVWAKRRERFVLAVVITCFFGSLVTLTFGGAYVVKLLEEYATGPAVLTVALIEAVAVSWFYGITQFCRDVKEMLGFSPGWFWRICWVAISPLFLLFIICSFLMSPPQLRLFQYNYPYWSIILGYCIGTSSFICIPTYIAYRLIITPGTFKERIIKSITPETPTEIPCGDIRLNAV

[4] = molecular target: T2, Alpha-2A adrenergic receptor (Homo sapiens, UniProt P08913); assay: Inhibition of alpha2A adrenergic receptor
T2 sequence (P08913 whole entry): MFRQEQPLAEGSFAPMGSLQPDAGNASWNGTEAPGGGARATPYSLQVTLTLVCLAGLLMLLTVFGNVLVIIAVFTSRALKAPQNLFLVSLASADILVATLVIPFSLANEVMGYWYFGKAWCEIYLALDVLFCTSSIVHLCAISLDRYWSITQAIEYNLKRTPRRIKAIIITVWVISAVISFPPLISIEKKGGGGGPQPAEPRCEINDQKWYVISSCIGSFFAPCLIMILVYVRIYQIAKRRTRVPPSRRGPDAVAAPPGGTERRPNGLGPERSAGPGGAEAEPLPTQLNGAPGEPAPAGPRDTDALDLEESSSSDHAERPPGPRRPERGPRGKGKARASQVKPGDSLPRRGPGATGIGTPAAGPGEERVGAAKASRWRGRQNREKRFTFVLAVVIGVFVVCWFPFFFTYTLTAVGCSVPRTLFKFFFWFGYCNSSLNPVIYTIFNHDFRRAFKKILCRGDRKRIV

[5] = molecular target: D(2) dopamine receptor (Homo sapiens, UniProt P14416); assay: Inhibition of dopamine D2 receptor
Chain of D(2) dopamine receptor (P14416 whole entry): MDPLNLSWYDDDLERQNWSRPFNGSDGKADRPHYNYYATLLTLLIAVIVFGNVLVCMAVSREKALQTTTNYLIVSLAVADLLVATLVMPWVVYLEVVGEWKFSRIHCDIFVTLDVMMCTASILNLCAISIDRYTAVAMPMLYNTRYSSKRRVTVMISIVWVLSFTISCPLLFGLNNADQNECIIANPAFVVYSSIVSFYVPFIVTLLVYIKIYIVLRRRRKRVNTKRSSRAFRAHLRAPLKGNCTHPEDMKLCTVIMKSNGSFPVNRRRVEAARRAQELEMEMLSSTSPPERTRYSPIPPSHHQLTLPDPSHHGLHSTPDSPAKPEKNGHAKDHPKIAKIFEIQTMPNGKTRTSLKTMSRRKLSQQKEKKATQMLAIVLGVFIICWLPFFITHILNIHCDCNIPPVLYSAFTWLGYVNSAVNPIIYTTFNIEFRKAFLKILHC

[6] = molecular target: D(3) dopamine receptor (Homo sapiens, UniProt P35462); assay: Inhibition of dopamine D3 receptor
Chain of D(3) dopamine receptor (P35462 whole entry): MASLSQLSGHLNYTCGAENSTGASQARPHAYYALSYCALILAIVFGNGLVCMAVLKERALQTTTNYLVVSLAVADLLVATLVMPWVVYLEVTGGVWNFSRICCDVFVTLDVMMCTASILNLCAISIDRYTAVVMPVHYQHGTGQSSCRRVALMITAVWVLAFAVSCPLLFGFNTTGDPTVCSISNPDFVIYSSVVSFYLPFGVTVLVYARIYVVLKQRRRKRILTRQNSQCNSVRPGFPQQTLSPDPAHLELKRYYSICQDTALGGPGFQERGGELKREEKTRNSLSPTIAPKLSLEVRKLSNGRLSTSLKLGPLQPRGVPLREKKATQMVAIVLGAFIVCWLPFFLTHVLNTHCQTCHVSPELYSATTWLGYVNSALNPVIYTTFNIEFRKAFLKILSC

[7] = molecular target: Sodium-dependent dopamine transporter (Homo sapiens, UniProt Q01959); assay: Inhibition of DAT
Chain of Sodium-dependent dopamine transporter (Q01959 whole entry): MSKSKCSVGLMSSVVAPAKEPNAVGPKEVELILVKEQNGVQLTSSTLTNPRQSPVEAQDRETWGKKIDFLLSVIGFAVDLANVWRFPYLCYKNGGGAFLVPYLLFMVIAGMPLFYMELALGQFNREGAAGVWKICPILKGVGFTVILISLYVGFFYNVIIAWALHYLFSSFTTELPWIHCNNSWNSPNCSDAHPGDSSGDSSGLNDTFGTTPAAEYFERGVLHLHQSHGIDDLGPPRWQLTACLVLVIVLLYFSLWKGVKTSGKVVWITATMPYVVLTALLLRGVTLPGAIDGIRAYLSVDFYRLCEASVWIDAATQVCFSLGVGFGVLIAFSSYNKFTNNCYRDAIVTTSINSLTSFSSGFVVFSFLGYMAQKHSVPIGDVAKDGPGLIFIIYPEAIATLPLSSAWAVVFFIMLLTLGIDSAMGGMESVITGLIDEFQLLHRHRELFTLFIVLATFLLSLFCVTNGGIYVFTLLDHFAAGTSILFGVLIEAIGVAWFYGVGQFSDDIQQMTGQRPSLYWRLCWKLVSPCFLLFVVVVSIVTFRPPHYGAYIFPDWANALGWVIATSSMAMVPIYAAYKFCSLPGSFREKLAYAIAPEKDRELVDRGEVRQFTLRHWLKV

[8] = molecular target: Mu-type opioid receptor (Homo sapiens, UniProt P35372); assay: Inhibition of mu opioid receptor
Chain of Mu-type opioid receptor (P35372 whole entry): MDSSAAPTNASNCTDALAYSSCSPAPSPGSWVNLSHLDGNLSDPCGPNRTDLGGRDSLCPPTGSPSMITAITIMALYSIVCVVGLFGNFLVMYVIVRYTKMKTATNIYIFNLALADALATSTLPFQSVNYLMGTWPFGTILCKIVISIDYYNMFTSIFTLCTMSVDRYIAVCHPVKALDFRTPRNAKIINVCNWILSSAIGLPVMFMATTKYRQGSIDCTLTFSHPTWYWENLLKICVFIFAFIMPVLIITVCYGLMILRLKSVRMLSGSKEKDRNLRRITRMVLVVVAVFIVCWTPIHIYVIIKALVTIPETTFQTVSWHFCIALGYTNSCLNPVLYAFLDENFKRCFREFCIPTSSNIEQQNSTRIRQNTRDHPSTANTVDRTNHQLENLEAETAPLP

[9] = molecular target: Kappa-type opioid receptor (Homo sapiens, UniProt P41145); assay: Inhibition of kappa opioid receptor
Chain of Kappa-type opioid receptor (P41145 whole entry): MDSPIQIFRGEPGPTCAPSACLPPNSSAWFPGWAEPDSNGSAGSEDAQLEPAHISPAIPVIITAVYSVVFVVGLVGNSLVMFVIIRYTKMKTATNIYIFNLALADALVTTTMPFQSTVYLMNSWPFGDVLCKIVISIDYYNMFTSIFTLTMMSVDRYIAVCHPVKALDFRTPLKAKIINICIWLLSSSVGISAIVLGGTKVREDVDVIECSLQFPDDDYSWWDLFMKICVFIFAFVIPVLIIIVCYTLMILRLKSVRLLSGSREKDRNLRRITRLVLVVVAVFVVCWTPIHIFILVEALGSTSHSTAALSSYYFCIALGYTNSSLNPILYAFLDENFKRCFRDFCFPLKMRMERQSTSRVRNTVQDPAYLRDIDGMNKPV

[10] = molecular target: Muscarinic acetylcholine receptor M3 (Homo sapiens, UniProt P20309); assay: Inhibition of muscarinic M3 receptor
Chain of Muscarinic acetylcholine receptor M3 (P20309 whole entry): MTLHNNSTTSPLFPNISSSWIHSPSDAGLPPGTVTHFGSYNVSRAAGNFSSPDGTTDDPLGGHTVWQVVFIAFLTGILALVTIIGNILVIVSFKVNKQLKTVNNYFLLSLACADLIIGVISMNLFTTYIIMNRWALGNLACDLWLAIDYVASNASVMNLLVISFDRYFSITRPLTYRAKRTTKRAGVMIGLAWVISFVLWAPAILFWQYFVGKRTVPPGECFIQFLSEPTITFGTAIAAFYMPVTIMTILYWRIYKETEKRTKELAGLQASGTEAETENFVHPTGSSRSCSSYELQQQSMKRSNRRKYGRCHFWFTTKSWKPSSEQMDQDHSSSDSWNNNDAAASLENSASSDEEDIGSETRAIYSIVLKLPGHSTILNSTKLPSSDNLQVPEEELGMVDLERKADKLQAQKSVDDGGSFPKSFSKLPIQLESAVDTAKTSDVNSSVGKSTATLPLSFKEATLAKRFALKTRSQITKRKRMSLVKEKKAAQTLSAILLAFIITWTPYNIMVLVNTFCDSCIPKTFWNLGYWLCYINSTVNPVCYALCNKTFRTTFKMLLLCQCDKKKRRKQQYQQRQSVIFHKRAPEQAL

[11] = molecular target: Sodium-dependent noradrenaline transporter (Homo sapiens, UniProt P23975); assay: Inhibition of NET
Chain of Sodium-dependent noradrenaline transporter (P23975 whole entry): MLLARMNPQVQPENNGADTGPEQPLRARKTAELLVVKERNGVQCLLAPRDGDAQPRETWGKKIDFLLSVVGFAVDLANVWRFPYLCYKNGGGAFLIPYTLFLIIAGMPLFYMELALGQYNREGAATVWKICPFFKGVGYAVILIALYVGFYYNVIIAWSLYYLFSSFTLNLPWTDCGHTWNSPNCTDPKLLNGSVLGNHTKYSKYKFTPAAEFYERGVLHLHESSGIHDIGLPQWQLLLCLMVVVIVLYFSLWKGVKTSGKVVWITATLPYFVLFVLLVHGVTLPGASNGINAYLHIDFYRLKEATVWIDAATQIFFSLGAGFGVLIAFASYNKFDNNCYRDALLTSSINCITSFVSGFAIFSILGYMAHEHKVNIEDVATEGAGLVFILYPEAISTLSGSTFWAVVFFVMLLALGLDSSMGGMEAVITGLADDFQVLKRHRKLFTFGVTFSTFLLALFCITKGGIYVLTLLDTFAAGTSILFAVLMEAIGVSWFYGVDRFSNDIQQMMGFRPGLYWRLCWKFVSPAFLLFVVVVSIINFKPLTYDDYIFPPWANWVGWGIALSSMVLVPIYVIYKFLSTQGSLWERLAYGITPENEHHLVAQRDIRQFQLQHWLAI

[12] = molecular target: Histamine H2 receptor (Homo sapiens, UniProt P25021); assay: Inhibition of histamine H2 receptor
[13] = molecular target: T3, Growth hormone secretagogue receptor type 1 (Homo sapiens, UniProt Q92847); assay: Antagonist activity at human GHSR expressed in CHOK1 cells assessed as inhibition of ghrelin-induced intracellular calcium flux by aequorin flash luminescence assay; format: functional, cell-based, CHO-K1
T3 sequence (Q92847 whole entry): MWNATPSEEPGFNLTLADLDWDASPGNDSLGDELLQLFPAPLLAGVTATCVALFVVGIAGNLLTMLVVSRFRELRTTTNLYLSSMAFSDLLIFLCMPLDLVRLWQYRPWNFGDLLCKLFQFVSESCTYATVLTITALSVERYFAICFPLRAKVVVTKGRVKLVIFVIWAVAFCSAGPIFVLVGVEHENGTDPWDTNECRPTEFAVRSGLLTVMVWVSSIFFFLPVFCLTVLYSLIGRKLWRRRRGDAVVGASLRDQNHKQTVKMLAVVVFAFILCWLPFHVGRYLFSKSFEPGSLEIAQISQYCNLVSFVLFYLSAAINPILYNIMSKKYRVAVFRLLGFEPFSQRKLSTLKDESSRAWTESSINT
Procedure, shortened: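 Aequorin flash luminescence in CHO-K1 cells stably co-expressing human ghrelin receptor and aequorin. […] IC50 values are means of three determinations.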

[14] = molecular target: T3, Growth hormone secretagogue receptor type 1; assay: Agonist activity at human GHSR expressed in CHO cells assessed as increase in ghrelin-induced [3H]IP accumulation at 10 uM after 1 hr by scintillation counting relative to ghrelin; format: functional, cell-based
Procedure, shortened: (§1)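 CHO cells stably expressing human or rat GHSR labelled 12 h with 3H-inositol (1 µCi/mL in DMEM), then exposed to ghrelin or compound at 37 °C for 1.0 h. Lysis with 20 mM formic acid, 4 °C, 4 h. Extract taken onto SPA beads, 12 h in the dark, then radioactivity counted. IP accumulation expressed as % of maximal ghrelin response at 10, 1.0 and 0.1 µM.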

[15] = molecular target: Growth hormone secretagogue receptor type 1 (Rattus norvegicus) (UniProt O08725); assay: Agonist activity at rat GHSR expressed in CHO cells assessed as increase in ghrelin-induced [3H]IP accumulation at 10 uM after 1 hr by scintillation counting relative to ghrelin; format: functional, cell-based; procedure, shortened: as §1
Chain of Growth hormone secretagogue receptor type 1 (Rattus norvegicus) (O08725 whole entry): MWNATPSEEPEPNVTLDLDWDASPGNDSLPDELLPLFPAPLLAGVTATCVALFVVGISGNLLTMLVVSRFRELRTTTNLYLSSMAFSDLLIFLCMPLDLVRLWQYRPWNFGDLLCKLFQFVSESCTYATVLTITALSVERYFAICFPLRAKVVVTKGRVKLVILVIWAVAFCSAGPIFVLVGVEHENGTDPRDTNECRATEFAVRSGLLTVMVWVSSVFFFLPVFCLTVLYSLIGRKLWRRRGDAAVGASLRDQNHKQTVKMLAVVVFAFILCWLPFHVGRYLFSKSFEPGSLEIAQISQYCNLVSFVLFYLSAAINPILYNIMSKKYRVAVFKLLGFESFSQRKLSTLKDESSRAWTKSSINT

[16] = Induction of growth hormone release from Sprague-Dawley rat pituitary cells at 1 uM after 20 mins by RIA assay relative to ghrelin; format: functional, Pituitary gland cell
Procedure, shortened: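 Pituitary cells from 6–8-week-old male SD rats plated on poly-D-lysine and cultured 3 days at 37 °C. Washed with DMEM assay buffer (20 mM Hepes, 0.3% BSA) and held 5 min at 37 °C. Treated with rat ghrelin or compound for 20 min, then GH release measured as % of maximal ghrelin response. Means of three determinations.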

| Compound | Ki [1] [µM] | Ki [2] [µM] | Ki [3] [µM] | Ki [4] [µM] | Ki [5] [µM] | Ki [6] [µM] | Ki [7] [µM] | Ki [8] [µM] | Ki [9] [µM] | Ki [10] [µM] | Ki [11] [µM] | Ki [12] [µM] | IC50 [13] [µM] | Activity [14] [%] | Activity [15] [%] | Activity [16] [%] |
| --- | --- | --- | --- | --- | --- | --- | --- | --- | --- | --- | --- | --- | --- | --- | --- | --- |
| C[C@H]1CN(C(=O)c2ccc(-c3cn[nH]c3)cc2)CCN1C(=O)c1ccc2cc[nH]c2c1 | – | – | – | – | – | – | – | – | – | – | – | – | 0.123 | – | 17 | – |
| O=C(c1ccc(-c2ccccc2)cc1)N1CCCN(C(=O)c2ccc3cc[nH]c3c2)CC1 | – | – | – | – | – | – | – | – | – | – | – | – | 6.5 | – | – | – |
| C[C@H]1CN(C(=O)c2ccc(-c3cccc(OC(F)(F)F)c3)cc2)CCN1C(=O)c1ccc2cc[nH]c2c1 | > 10 | > 10 | > 10 | > 10 | > 10 | > 10 | > 10 | > 10 | > 10 | > 10 | > 10 | > 10 | 0.0465 | – | – | – |
| COc1cccc(-c2ccc(C(=O)N3CCN(C(=O)c4ccc5cc[nH]c5c4)[C@H](C)C3)cc2)c1 | > 10 | > 10 | > 10 | > 10 | > 10 | > 10 | > 10 | > 10 | > 10 | > 10 | > 10 | > 10 | 0.64 | – | – | – |
| C[C@H]1CN(C(=O)c2csc(-c3ccccc3F)n2)CCN1C(=O)c1ccc2cc[nH]c2c1 | – | – | – | – | – | – | – | – | – | – | – | – | 0.0337 | – | 14 | – |
| COc1cccc(-c2ccc(C(=O)N3CCN(C(=O)c4ccc5cc[nH]c5c4)C[C@@H]3C)cc2)c1 | – | – | – | – | – | – | – | – | – | – | – | – | 0.28 | – | – | – |
| C[C@H]1CN(C(=O)c2ccc(-c3cccc(F)c3)cc2)CCN1C(=O)c1ccc2cc[nH]c2c1 | > 10 | > 10 | > 10 | > 10 | > 10 | > 10 | > 10 | > 10 | > 10 | > 10 | > 10 | > 10 | 0.147 | – | – | – |
| C[C@H]1CN(C(=O)c2ccc(-c3cccnc3)cc2)CCN1C(=O)c1ccc2cc[nH]c2c1 | – | – | – | – | – | – | – | – | – | – | – | – | 0.143 | – | 21 | – |
| C[C@H]1CN(C(=O)c2ccc(-c3ccc(F)cc3)cc2)CCN1C(=O)c1ccc2cc[nH]c2c1 | > 10 | > 10 | > 10 | > 10 | > 10 | > 10 | > 10 | > 10 | > 10 | > 10 | > 10 | > 10 | 0.064 | – | – | – |

Stronger by IC50 [13], values ahead:

| Ki [1] [µM] | Ki [2] [µM] | Ki [3] [µM] | Ki [4] [µM] | Ki [5] [µM] | Ki [6] [µM] | Ki [7] [µM] | Ki [8] [µM] | Ki [9] [µM] | Ki [10] [µM] | Ki [11] [µM] | Ki [12] [µM] | IC50 [13] [µM] | Activity [14] [%] | Activity [15] [%] | Compound | Activity [16] [%] |
| --- | --- | --- | --- | --- | --- | --- | --- | --- | --- | --- | --- | --- | --- | --- | --- | --- |
| > 10 | > 10 | > 10 | > 10 | > 10 | > 10 | > 10 | > 10 | > 10 | > 10 | > 10 | > 10 | 0.007 | 33 | 34 | COc1ccc(-c2ccc(C(=O)N3CCN(C(=O)c4ccc5cc[nH]c5c4)[C@@H](C)C3)cc2)cc1 | – |
| – | – | – | – | – | – | – | – | – | – | – | – | 0.02 | – | 19 | C[C@H]1CN(C(=O)c2ccc(-c3ccccc3)nc2)CCN1C(=O)c1ccc2cc[nH]c2c1 | – |
| – | – | – | – | – | – | – | – | – | – | – | – | 0.0143 | – | 36 | Cc1cc(-c2ccccc2)ccc1C(=O)N1CCN(C(=O)c2ccc3cc[nH]c3c2)[C@@H](C)C1 | – |
| – | – | – | – | – | – | – | – | – | – | – | – | 0.025 | – | – | COc1cccc(-c2ccc(C(=O)N3CCN(C(=O)c4ccc5cc[nH]c5c4)CC3)cc2)c1 | – |
| > 10 | > 10 | > 10 | > 10 | > 10 | > 10 | > 10 | > 10 | > 10 | > 10 | > 10 | > 10 | 0.0041 | 24 | 28 | C[C@H]1CN(C(=O)c2ccc(-c3ccccc3C(F)(F)F)cc2)CCN1C(=O)c1ccc2cc[nH]c2c1 | 21 |

— ChEMBL document CHEMBL1154934, “Identification of piperazine-bisamide GHSR antagonists for the treatment of obesity” (Bioorg Med Chem Lett, 2010)
